The text below walks through data of ChEMBL document CHEMBL1944548, “Discovery of kinase spectrum selective macrocycle (16E)-14-methyl-20-oxa-5,7,14,26-tetraazatetracyclo[19.3.1.1(2,6).1(8,12)]heptacosa-1(25),2(26),3,5,8(27),9,11,16,21,23-decaene (SB1317/TG02), a potent inhibitor of cyclin dependent kinases (CDKs), Janus kinase 2 (JAK2), and fms-like tyrosine …” (J Med Chem, 2012).

As usually defined, the half-life is the time in which the quantity being followed falls by half. Low readings indicate rapid decline, high ones slow decline. What is called pIC50 is −log10 of the IC50, conventionally taken in molar units. Low values mean a high IC50, high ones a low IC50. A word on the bioavailability: it is the share of a dose that reaches the circulation, judged against a reference dose that is usually intravenous. A lower bioavailability goes with little systemic uptake. The term Papp B→A denotes how fast a substance crosses the layer from the basolateral side. In general, AUC(0-inf) refers to total exposure, with the tail of the curve extrapolated. The low end stands for low exposure, the high end for high exposure. As a reminder, the Cmax is the highest concentration seen after dosing.

pIC50: −log10 of the molar value. Activity calls are given as the source filed them. The rule behind the calls is not given here.

A short description of data set [1]: Half life in mouse liver microsomes at 5 uM by LC-MS/MS analysis. Type of data set: ADME, Microsome. The method, boiled down: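 5 μM with mouse, rat, dog or human liver microsomes (~0.87 mg/mL), 50 mM potassium phosphate pH 7.4, NADPH regeneration system, 37 °C.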
For orientation: Microsomes from liver hold many membrane-bound enzymes, among them those of drug oxidation.

Data set [2] relates to HCT-116. As to the kind of experiment: Antitumor activity against human HCT116 cells xenografted in po dosed BALB/c nude mouse assessed as tumor growth inhibition. Format: functional, organism-based. The method, boiled down:
(§1)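 Female BALB/c nude mice implanted sc with 5 × 10^6 HCT-116 cells; treatment began day 8 after inoculation when tumors were 75–144 mm3 (group mean 105 mm3), 9–10 mice/group. Oral gavage at 50 or 75 mg/kg, Mon/Wed/Fri, in 0.5% methylcellulose/0.1% Tween 80, to day 15. Volume (w2l)/2 measured twice weekly. %TGI from day-15 median volumes vs vehicle.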
On the technique in general: In xenograft studies the graft and the host belong to different species.

Another data set deals with Cytochrome P450 2C19 (Homo sapiens, UniProt P33261). As to the kind of experiment: Inhibition of CYP2C19 in human liver microsomes using mephenytoin as substrate after 60 mins by LC-MS/MS analysis. Format: ADME, Microsome. The method, boiled down:
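Human liver microsomes (0.5 mg/mL for CYP2C19, 1 mg/mL for CYP2C9), NADPH 1 mM, test at 0.05−25 μM (DMSO 0.35% final), 37 °C; probes mephenytoin 25 μM (CYP2C19) and tolbutamide 120 μM (CYP2C9), 60 min each. IC50 from decrease in metabolite formation vs vehicle.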

A short description of data set [3]: Oral bioavailability in Wistar rat at 10 mg/kg by LC-MS/MS analysis. The note with it: in vivo.
Data set [4] in a line: Plasma protein binding in dog at 1000 ng/ml after 4 hrs by equilibrium dialysis method. Type of data set: ADME, cell-free, Canis lupus familiaris. The settings on record: read-out: PPB. An outline of the steps:
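Equilibrium dialysis of plasma (mouse, dog, human) spiked to 1000 ng/mL against PBS, 4 h at 37 °C. Buffer side extracted in triplicate with MTBE, dried, reconstituted in methanol/water 60:40, measured by LC−MS/MS.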
For orientation: In equilibrium dialysis free small molecules cross a membrane that holds back macromolecules.

Data set [5] can be described thus: Apparent permeability of the compound from basolateral to apical side in human Caco2 cells at 5 uM after 21 to 28 days by LC/MS analysis. Type of data set: ADME, cell-based. The settings on record: Caco-2. An outline of the steps: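 5 μM in HBSS (DMSO <1%) dosed apical or basolateral on 21−28-day confluent Caco-2 monolayers, both sides pH 7.4. Sampled at 2 h, quantified by LC/MS with four-point calibration. Monolayer integrity checked by pre-experiment TEER (450−650 Ωcm2) and Lucifer yellow; efflux ratio = Papp B→A / Papp A→B.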

Data set [6] deals with HCT-116. As to the kind of experiment: Antitumor activity against human HCT116 cells xenografted in BALB/c nude mouse assessed as tumor growth inhibition at 50 mg/kg, po qd administered thrice in a week for 15 days. Type of data set: functional, organism-based. The arrangement: dose 50 mg/kg. The method, boiled down: as §1
The nature of data set [7]: AUC (0 to infinity) in BALB/c mouse at 75 mg/kg, po by LC-MS/MS analysis. Type of data set: ADME, organism-based. Further details: time infinity, dose 75 mg/kg, route oral. The settings on record: plasma. An outline of the steps: (§2)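 Male BALB/c mice (~10−12 weeks, 17−22 g) gavaged with 75 mg/kg as a suspension in 0.5% methylcellulose/0.1% Tween 80. Serial blood by cardiac puncture over 0−24 h into K3EDTA, plasma stored at −70 °C, LC−MS/MS; parameters by noncompartmental analysis.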

Data set [8] can be described thus: Cmax in BALB/c mouse at 75 mg/kg, po by LC-MS/MS analysis. Further details: dose 75 mg/kg, route oral. The settings on record: in vivo. Type of data set: ADME, organism-based. The method, boiled down:
as §2

Chain of Cytochrome P450 2C19 (P33261 whole entry): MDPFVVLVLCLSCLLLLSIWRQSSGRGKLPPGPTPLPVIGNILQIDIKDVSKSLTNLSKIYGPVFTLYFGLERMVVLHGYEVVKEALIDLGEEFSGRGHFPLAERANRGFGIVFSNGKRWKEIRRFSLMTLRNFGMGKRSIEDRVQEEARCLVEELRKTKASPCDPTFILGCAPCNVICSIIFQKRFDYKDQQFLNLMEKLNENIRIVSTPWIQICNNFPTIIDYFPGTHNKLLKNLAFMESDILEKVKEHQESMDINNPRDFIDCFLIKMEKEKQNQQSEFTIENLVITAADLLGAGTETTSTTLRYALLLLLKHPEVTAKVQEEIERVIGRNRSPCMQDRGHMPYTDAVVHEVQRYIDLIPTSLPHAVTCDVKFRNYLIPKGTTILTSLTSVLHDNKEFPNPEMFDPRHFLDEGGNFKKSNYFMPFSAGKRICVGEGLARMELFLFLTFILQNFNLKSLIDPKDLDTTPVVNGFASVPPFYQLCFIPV

In [1], `CN1C/C=C/CCOc2cccc(c2)-c2ccnc(n2)Nc2cccc(c2)C1` [ZOTIRACICLIB] showed a half-life at 5 µM of 12 min. In addition, the “growth inhibition (GI)” value with HCT-116 [2] was “Dose-dependent effect”. At Cytochrome P450 2C19, this compound gave a pIC50 of less than 4.60. Besides, in [3], the bioavailability was 4%. The fraction unbound at 4 h, 1000 ng/ml in data set [4] came to 0.001. Further, in [5], the Papp B→A at 5 µM came out at 274 nm/s. Also, the “growth inhibition (GI)” value in the data set on HCT-116 [6] is “Active”. The compound also displayed an area under the curve AUC(0-inf) in data set [7] of 2.52 µg·h/mL. The Cmax in [8] was 1.03 µg/mL.
